{"source": "ChEMBL document CHEMBL4020842", "about": "“Discovery of N1-(4-((7-Cyclopentyl-6-(dimethylcarbamoyl)-7 H-pyrrolo[2,3- d]pyrimidin-2-yl)amino)phenyl)- N8-hydroxyoctanediamide as a Novel Inhibitor Targeting Cyclin-dependent Kinase 4/9 (CDK4/9) and Histone Deacetlyase1 (HDAC1) against Malignant Cancer” (J Med Chem, 2018)", "key": {"Hep 3B2 [1]": {"tested_on": "Hep 3B2", "test": "Induction of apoptosis in human Hep3B cells assessed as early apoptotic cells at 1 uM after 48 hrs by annexin V-FITC/propidium iodide staining based flow cytometry (reference value: 1.91%)", "format": "functional"}, "Mus musculus": {"tested_on": "Mus musculus", "test": "Toxicity in Balb/c mouse assessed as overt signs of toxicity at 45 to 130 mg/kg, ip for 16 consecutive days", "format": "organism-based", "settings": "in vivo"}, "T47D [2]": {"tested_on": "T47D", "test": "Induction of apoptosis in human T47D cells assessed as early apoptotic cells at 10 uM after 48 hrs by annexin V-FITC/propidium iodide staining based flow cytometry (reference value: 7.7%)", "format": "functional"}, "[3]": {"test": "Tmax in Sprague-Dawley rat at 20 mg/kg, ip administered as single dose by HPLC analysis", "format": "ADME, organism-based", "settings": "in vivo"}, "NCI-H460 [4]": {"tested_on": "NCI-H460", "test": "Downregulation of CDK4 protein expression in human NCI-H460 cells after 48 hrs by Western blot method", "format": "functional, cell-based", "summary_of_the_method": "(§1)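 Treated cells were lysed and CDK4 and cyclin D1 protein levels were assessed by Western blot.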"}, "HepG2": {"tested_on": "HepG2", "test": "Induction of apoptosis in human HepG2 cells assessed as early apoptotic cells at 1 uM after 48 hrs by annexin V-FITC/propidium iodide staining based flow cytometry (reference value: 0.3%)", "format": "functional"}, "[5]": {"test": "Half life in Sprague-Dawley rat at 20 mg/kg, ip administered as single dose by HPLC analysis", "format": "ADME, organism-based", "settings": "in vivo"}, "T47D [6]": {"tested_on": "T47D", "test": "Induction of apoptosis in human T47D cells assessed as necrotic cells at 1 uM after 48 hrs by annexin V-FITC/propidium iodide staining based flow cytometry (reference value: 0.8%)", "format": "functional"}, "MDA-MB-231 [7]": {"tested_on": "MDA-MB-231", "test": "Induction of apoptosis in human MDA-MB-231 cells after 48 hrs by annexin V-FITC/propidium iodide staining based flow cytometry", "format": "functional, cell-based"}, "Hep 3B2 [8]": {"tested_on": "Hep 3B2", "test": "Downregulation of Cyclin-D1 protein expression in human Hep3B cells after 48 hrs by Western blot method", "format": "functional, cell-based", "summary_of_the_method": "as §1"}, "MDA-MB-231 [9]": {"tested_on": "MDA-MB-231", "test": "Induction of apoptosis in human MDA-MB-231 cells assessed as live cells at 5 uM after 48 hrs by annexin V-FITC/propidium iodide staining based flow cytometry (reference value: 98.1%)", "format": "functional"}, "NCI-H460 [10]": {"tested_on": "NCI-H460", "test": "Induction of apoptosis in human NCI-H460 cells assessed as late apoptotic cells at 5 uM after 48 hrs by annexin V-FITC/propidium iodide staining based flow cytometry (reference value: 1.29%)", "format": "functional"}, "[11]": {"target": "CDK2/Cyclin A2 (Homo sapiens) (UniProt P24941+P20248)", "test": "Inhibition of recombinant human full length C-terminal 6His-tagged CDK2/N-terminal GST-tagged Cyclin-A co-expressed in baculovirus infected sf21 cells at 1 uM relative to control"}, "Hep 3B2 [12]": {"tested_on": "Hep 3B2", "test": "Induction of apoptosis in human Hep3B cells assessed as necrotic cells at 10 uM after 48 hrs by annexin V-FITC/propidium iodide staining based flow cytometry (reference value: 4.97%)", "format": "functional"}, "CDK4/CDK9 (Homo sapiens) [13]": {"target": "T1, CDK4/CDK9 (Homo sapiens) (UniProt P11802+P50750)", "T1 sequence (P11802 whole entry, looked up)": "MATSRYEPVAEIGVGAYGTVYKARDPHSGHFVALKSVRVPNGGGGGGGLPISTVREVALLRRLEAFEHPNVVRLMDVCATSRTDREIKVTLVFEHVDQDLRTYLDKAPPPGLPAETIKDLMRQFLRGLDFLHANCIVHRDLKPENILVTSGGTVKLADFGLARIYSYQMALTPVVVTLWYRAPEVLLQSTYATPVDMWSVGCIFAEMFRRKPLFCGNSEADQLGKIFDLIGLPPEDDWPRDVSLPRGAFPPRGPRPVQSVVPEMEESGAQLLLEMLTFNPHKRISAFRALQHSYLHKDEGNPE", "T1 sequence (P50750 whole entry, looked up)": "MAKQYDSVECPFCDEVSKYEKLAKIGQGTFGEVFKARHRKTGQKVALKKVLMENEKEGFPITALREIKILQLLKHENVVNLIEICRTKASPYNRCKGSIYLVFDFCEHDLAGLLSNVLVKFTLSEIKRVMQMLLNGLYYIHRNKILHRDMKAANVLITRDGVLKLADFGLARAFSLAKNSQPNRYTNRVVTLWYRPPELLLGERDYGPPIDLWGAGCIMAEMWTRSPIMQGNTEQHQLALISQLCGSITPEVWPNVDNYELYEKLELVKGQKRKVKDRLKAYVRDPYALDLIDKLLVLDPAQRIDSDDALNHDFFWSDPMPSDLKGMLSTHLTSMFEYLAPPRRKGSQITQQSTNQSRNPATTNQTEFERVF", "test": "Inhibition of CDK4/CDK9 in human A549 cells assessed as reduction in Rb phosphorylation at Ser807/811 residues at 1 uM after 48 hrs by Western blot method", "format": "cell-based"}, "MDA-MB-231 [14]": {"tested_on": "MDA-MB-231", "test": "Induction of apoptosis in human MDA-MB-231 cells assessed as necrotic cells at 1 uM after 48 hrs by annexin V-FITC/propidium iodide staining based flow cytometry (reference value: […])", "format": "functional"}, "[15]": {"test": "AUC (0 to infinity) in Sprague-Dawley rat at 20 mg/kg, po administered as single dose by HPLC analysis", "format": "ADME, organism-based", "set-up": "dose 20 mg/kg, time infinity, route oral", "settings": "in vivo"}, "[16]": {"test": "Lipophilicity, log P of the compound by HPLC based shake flask method", "format": "physicochemical"}, "NCI-H460 [17]": {"tested_on": "NCI-H460", "test": "Induction of apoptosis in human NCI-H460 cells assessed as early apoptotic cells at 5 uM after 48 hrs by annexin V-FITC/propidium iodide staining based flow cytometry (reference value: 0.11%)", "format": "functional"}, "Rattus norvegicus": {"tested_on": "Rattus norvegicus", "test": "Apparent volume of distribution at steady state in Sprague-Dawley rat at 20 mg/kg, po administered as single dose by HPLC analysis", "format": "ADME, organism-based", "settings": "in vivo"}, "T47D [18]": {"tested_on": "T47D", "test": "Induction of apoptosis in human T47D cells assessed as reduction in Bcl2 protein expression after 48 hrs by Western blot method", "format": "functional, cell-based", "summary_of_the_method": "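Cells were treated with or without test agent, alongside a control, for 48h. They were then lysed and analysed by Western blot for Bcl-2 protein and cleaved caspase 3.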"}, "A549 [19]": {"tested_on": "A549", "test": "Induction of apoptosis in human A549 cells assessed as late apoptotic cells at 10 uM after 48 hrs by annexin V-FITC/propidium iodide staining based flow cytometry (reference value: 0.88%)", "format": "functional"}, "NCI-H460 [20]": {"tested_on": "NCI-H460", "test": "Induction of apoptosis in human NCI-H460 cells assessed as live cells at 10 uM after 48 hrs by annexin V-FITC/propidium iodide staining based flow cytometry (reference value: 97.3%)", "format": "functional"}, "CDK4/CDK9 (Homo sapiens) [21]": {"target": "T1, CDK4/CDK9 (Homo sapiens)", "test": "Inhibition of CDK4/CDK9 in human HepG2 cells assessed as reduction in Rb phosphorylation at Ser807/811 residues at 1 uM after 48 hrs by Western blot method", "format": "cell-based"}, "Hep 3B2 [22]": {"tested_on": "Hep 3B2", "test": "Cell cycle arrest in human Hep3B cells assessed as accumulation at G2 phase at 2.5 to 10 uM after 24 hrs by propidium iodide staining based flow cytometry", "format": "functional", "summary_of_the_method": "(§2)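 Cells were exposed for 24 h to a range of concentrations (625 nM, 2.5 and 10 µM), with DMSO vehicle as control. They were then stained with propidium iodide and analysed by flow cytometry to obtain the percentages of cells in G0/G1, S and G2 phases.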"}, "MDA-MB-231 [23]": {"tested_on": "MDA-MB-231", "test": "Induction of apoptosis in human MDA-MB-231 cells assessed as live cells at 10 uM after 48 hrs by annexin V-FITC/propidium iodide staining based flow cytometry (reference value: 98.1%)", "format": "functional"}, "NCI-H460 [24]": {"tested_on": "NCI-H460", "test": "Induction of apoptosis in human NCI-H460 cells assessed as necrotic cells at 10 uM after 48 hrs by annexin V-FITC/propidium iodide staining based flow cytometry (reference value: 1.34%)", "format": "functional"}, "CDK9/cyclin T1": {"target": "CDK9/cyclin T1 (Homo sapiens, UniProt P50750)", "sequence (O60563 whole entry)": "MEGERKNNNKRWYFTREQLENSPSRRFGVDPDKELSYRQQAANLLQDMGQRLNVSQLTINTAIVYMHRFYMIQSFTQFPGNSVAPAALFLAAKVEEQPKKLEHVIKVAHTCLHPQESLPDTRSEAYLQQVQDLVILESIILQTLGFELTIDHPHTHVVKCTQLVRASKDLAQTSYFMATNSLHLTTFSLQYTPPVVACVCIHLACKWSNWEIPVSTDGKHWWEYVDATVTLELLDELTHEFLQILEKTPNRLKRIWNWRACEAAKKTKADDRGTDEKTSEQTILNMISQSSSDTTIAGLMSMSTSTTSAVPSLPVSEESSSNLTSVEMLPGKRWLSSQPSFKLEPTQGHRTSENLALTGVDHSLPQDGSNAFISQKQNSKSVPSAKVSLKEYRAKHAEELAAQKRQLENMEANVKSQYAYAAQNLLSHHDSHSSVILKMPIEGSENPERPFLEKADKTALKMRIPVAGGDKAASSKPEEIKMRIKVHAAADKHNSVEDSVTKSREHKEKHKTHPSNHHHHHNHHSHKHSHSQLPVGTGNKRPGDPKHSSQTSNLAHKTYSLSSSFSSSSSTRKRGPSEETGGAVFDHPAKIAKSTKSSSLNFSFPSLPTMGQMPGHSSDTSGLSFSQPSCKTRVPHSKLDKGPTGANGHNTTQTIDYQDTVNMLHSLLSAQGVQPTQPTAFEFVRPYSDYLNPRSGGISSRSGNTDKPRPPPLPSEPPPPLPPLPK", "sequence (P50750 whole entry)": "as the sequence (P50750 whole entry, looked up) above", "test": "Inhibition of recombinant human full length C-terminal 6His-tagged CDK9/Cyclin-T1 co-expressed in baculovirus infected sf21 cells using PDKtide substrate in presence of [gamma33P]ATP after 10 mins by scintillation counting method"}, "NCI-H460 [25]": {"tested_on": "NCI-H460", "test": "Cell cycle arrest in human NCI-H460 cells assessed as accumulation at G0/G1 phase at 625 nM after 24 hrs by propidium iodide staining based flow cytometry", "format": "functional", "summary_of_the_method": "as §2"}, "CDK4/CDK9 (Homo sapiens) [26]": {"target": "T1, CDK4/CDK9 (Homo sapiens)", "test": "Inhibition of CDK4/CDK9 in human NCI-H460 cells assessed as reduction in Rb phosphorylation at Ser807/811 residues at 1 uM after 48 hrs by Western blot method", "format": "cell-based"}, "A549 [27]": {"tested_on": "A549", "test": "Induction of apoptosis in human A549 cells assessed as necrotic cells at 1 uM after 48 hrs by annexin V-FITC/propidium iodide staining based flow cytometry (reference value: […]%)", "format": "functional"}, "[28]": {"test": "Aqueous solubility in pH 7.4 PBS buffer at 1 mg sonicated for 24 hrs and incubated under unstirred condition for 24 hrs by HPLC method", "format": "physicochemical"}, "Hep 3B2 [29]": {"tested_on": "Hep 3B2", "test": "Induction of apoptosis in human Hep3B cells assessed as necrotic cells at 1 uM after 48 hrs by annexin V-FITC/propidium iodide staining based flow cytometry (reference value: 4.97%)", "format": "functional"}, "Histone deacetylase 1": {"target": "Histone deacetylase 1 (Homo sapiens, UniProt Q13547)", "sequence (Q13547 whole entry)": "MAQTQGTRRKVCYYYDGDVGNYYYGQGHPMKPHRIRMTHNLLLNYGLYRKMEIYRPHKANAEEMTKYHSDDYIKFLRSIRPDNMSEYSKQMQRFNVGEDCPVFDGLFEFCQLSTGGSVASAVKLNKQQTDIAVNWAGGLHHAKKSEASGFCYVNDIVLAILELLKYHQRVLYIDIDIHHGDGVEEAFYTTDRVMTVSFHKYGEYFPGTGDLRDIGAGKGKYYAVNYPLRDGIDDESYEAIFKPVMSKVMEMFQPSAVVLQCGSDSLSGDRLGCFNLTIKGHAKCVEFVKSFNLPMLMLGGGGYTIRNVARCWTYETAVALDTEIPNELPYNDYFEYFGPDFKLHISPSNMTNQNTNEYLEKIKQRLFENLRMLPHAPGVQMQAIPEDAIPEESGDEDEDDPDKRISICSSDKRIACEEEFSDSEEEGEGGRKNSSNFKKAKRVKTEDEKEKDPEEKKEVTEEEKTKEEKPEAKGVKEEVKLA", "test": "Inhibition of HDAC1 in human A549 cells assessed as increase in acetylated histone-H3 level at 0.1 to 1 uM after 24 hrs by immunofluorescence assay", "format": "cell-based"}}, "note": "Calls of active or inactive are those of the source. The rule behind the calls is not given here."}
{"smiles": "CN(C)C(=O)c1cc2cnc(Nc3ccc(NC(=O)CCCCCCC(=O)NO)cc3)nc2n1C1CCCC1", "values": [{"measurement": "Activity", "setting": "Hep 3B2 [1]", "value": 3.82, "unit": "%"}, {"measurement": "Activity", "setting": "Mus musculus", "value": "Non-Toxic"}, {"measurement": "Activity", "setting": "T47D [2]", "value": 37.1, "unit": "%"}, {"measurement": "Tmax", "setting": "[3]", "value": 0.262, "unit": "h"}, {"measurement": "Activity", "setting": "NCI-H460 [4]", "value": "Dose-dependent effect"}, {"measurement": "Activity", "setting": "HepG2", "value": 2.6, "unit": "%"}, {"measurement": "half-life", "setting": "[5]", "value": 9.65, "unit": "h"}, {"measurement": "Activity", "setting": "T47D [6]", "value": 6.7, "unit": "%"}, {"measurement": "Activity", "setting": "MDA-MB-231 [7]", "value": "Dose-dependent effect"}, {"measurement": "Activity", "setting": "Hep 3B2 [8]", "value": "Dose-dependent effect"}, {"measurement": "Activity", "setting": "MDA-MB-231 [9]", "value": 90.3, "unit": "%"}, {"measurement": "Activity", "setting": "NCI-H460 [10]", "value": 5.38, "unit": "%"}, {"measurement": "inhibition", "setting": "[11]", "value": 71, "unit": "%"}, {"measurement": "Activity", "setting": "Hep 3B2 [12]", "value": 3.02, "unit": "%"}, {"measurement": "inhibition", "setting": "CDK4/CDK9 (Homo sapiens) [13]", "value": "Active"}, {"measurement": "Activity", "setting": "MDA-MB-231 [14]", "value": 1.65, "unit": "%"}, {"measurement": "AUC(0-inf)", "setting": "[15]", "value": 1130, "unit": "ng·h/mL"}, {"measurement": "logP", "setting": "[16]", "value": 2.62}, {"measurement": "Activity", "setting": "NCI-H460 [17]", "value": 1.82, "unit": "%"}, {"measurement": "Vdss(app)", "setting": "Rattus norvegicus", "value": 431.52, "unit": "L/kg"}, {"measurement": "Activity", "setting": "T47D [18]", "value": "Active"}, {"measurement": "Activity", "setting": "A549 [19]", "value": 27.7, "unit": "%"}, {"measurement": "Activity", "setting": "NCI-H460 [20]", "value": 79.6, "unit": "%"}, {"measurement": "inhibition", "setting": "CDK4/CDK9 (Homo sapiens) [21]", "value": "Active"}, {"measurement": "Activity", "setting": "Hep 3B2 [22]", "value": "Active"}, {"measurement": "Activity", "setting": "MDA-MB-231 [23]", "value": 87.1, "unit": "%"}, {"measurement": "Activity", "setting": "NCI-H460 [24]", "value": 5.58, "unit": "%"}, {"measurement": "IC50", "setting": "CDK9/cyclin T1", "value": 9, "unit": "nM"}, {"measurement": "Activity", "setting": "NCI-H460 [25]", "value": "Active"}, {"measurement": "inhibition", "setting": "CDK4/CDK9 (Homo sapiens) [26]", "value": "Active"}, {"measurement": "Activity", "setting": "A549 [27]", "value": 6.67, "unit": "%"}, {"measurement": "solubility at 24 h", "setting": "[28]", "value": 0.35, "unit": "µg/mL"}, {"measurement": "Activity", "setting": "Hep 3B2 [29]", "value": 3.3, "unit": "%"}, {"measurement": "inhibition", "setting": "Histone deacetylase 1", "value": "Active"}]}
